Experiment [1] has as its system T1, Neuromedin-K receptor (Homo sapiens), P29371 [H316W].
T1 sequence (whole entry): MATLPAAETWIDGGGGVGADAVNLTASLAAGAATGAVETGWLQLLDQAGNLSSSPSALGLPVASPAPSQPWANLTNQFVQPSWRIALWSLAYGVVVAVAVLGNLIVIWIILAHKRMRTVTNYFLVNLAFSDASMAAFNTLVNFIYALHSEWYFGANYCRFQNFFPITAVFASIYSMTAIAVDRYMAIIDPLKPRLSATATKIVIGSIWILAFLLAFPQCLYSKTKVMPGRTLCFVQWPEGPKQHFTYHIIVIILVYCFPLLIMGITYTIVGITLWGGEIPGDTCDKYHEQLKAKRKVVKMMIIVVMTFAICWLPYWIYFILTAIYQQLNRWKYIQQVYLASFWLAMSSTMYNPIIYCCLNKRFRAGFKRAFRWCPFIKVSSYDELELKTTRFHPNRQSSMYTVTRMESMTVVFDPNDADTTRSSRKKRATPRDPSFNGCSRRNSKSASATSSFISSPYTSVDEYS
Nature of the experiment: Antagonist activity at human NK3 H316W6.52 mutant expressed in HEK293 cells assessed as decrease in [MePhe7]NKB-induced [3H]IP accumulation after 20 mins. It is filed as functional, cell-based. The method, boiled down: (§1)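 HEK293 cells transiently expressing human NK3 WT or mutant, labeled with myo-[³H]inositol in LiCl buffer. Antagonist preincubated 20 min at 37 °C, then [MePhe⁷]NKB (0.01 nM–1 μM) added for 45 min at 37 °C. [³H]IP read by SPA beads. Schild analysis of EC50 shift and Emax depression across increasing antagonist concentrations gives pA2, slope and mode of antagonism.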

Experiment [2] deals with T2, Neuromedin-K receptor (Homo sapiens) (UniProt P29371).
T2 sequence (whole entry): T1 sequence (whole entry) with W316H
The experiment in a line: Noncompetitive inhibition at wild type human NK3 expressed in HEK293 cells assessed as decrease in [MePhe7]NKB-induced [3H]IP accumulation after 20 mins. It is filed as cell-based. The method, boiled down: as §1

Experiment [3] deals with Neuromedin-K receptor (Homo sapiens, UniProt P29371, Y247W). The experiment in a line: Displacement of radioligand [3H]osanetant at human NK3 Y247W mutant expressed in HEK293 cells. It is filed as cell-based.
Neuromedin-K receptor (Homo sapiens, UniProt P29371, Y247W), sequence (P29371 whole entry Y247W): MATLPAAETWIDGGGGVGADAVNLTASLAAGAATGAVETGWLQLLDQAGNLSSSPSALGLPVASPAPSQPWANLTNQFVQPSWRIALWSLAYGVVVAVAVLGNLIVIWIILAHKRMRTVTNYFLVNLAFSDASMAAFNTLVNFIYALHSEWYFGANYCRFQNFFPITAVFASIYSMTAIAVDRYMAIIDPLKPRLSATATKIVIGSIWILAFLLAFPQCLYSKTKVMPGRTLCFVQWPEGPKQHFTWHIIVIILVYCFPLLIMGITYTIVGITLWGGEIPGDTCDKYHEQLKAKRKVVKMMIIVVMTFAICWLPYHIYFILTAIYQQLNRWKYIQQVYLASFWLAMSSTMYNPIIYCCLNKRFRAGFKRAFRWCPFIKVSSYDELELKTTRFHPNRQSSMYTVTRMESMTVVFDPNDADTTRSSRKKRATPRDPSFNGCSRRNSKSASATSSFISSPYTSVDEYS
For experiment [4], the system named is T3, Neuromedin-K receptor (Homo sapiens), P29371 [Y247F].
T3 sequence (whole entry): T1 sequence (whole entry) with Y247F, W316H
The experiment in a line: Noncompetitive inhibition at human NK3 Y247F5.38 mutant expressed in HEK293 cells assessed as decrease in [MePhe7]NKB-induced [3H]IP accumulation after 20 mins. It is filed as cell-based. The method, boiled down:
as §1

For experiment [5], the target named is Neuromedin-K receptor (Homo sapiens, UniProt P29371, H316W). The experiment in a line: Displacement of radioligand [3H]osanetant at human NK3 H316W mutant expressed in HEK293 cells. It is filed as cell-based.
Experiment [6] concerns HEK293. The experiment in a line: Selectivity ratio of Ki for wild type human NK3 receptor expressed in HEK293 cells to Ki for human NK3 Y315F6.51 mutant expressed in HEK293 cells. It is filed as cell-based.
In experiment [7] the target is Substance-P receptor (Homo sapiens, UniProt P25103). The experiment in a line: Displacement of radioligand [3H]SP from wild type human NK1 receptor expressed in HEK293 cells. It is filed as cell-based. The method, boiled down: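 Membranes from transiently transfected HEK293 cells, 2.5 μg protein/well, in 50 mM HEPES pH 7.4 with 3 mM MnCl2, phosphoramidon, leupeptin and 0.04% BSA. 10 competitor concentrations (0.0003–10 μM), 90 min at rt. Nonspecific binding with 10 μM NK1 antagonist. Filtration, then scintillation counting. Ki by Cheng–Prusoff. Three experiments, each in duplicate.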
Substance-P receptor, sequence (P25103 whole entry): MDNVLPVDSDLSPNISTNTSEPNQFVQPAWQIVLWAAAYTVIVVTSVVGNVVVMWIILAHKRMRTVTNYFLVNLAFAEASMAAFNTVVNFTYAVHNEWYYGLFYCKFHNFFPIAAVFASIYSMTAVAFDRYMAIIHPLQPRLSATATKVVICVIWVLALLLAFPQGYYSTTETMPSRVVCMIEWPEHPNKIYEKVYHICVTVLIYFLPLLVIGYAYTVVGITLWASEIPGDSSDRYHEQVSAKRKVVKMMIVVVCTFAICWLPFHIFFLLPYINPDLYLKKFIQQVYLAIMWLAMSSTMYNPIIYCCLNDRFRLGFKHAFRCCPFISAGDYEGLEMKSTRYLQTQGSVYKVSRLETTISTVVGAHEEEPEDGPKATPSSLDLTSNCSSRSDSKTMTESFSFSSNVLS

The target in experiment [8] is Neuromedin-K receptor (Homo sapiens, UniProt P29371, Y315F). Nature of the experiment: Displacement of radioligand [3H]osanetant at human NK3 Y315F6.51 mutant expressed in HEK293 cells. It is filed as cell-based.
Neuromedin-K receptor (Homo sapiens, UniProt P29371, Y315F), sequence (P29371 whole entry Y315F): as the sequence (P29371 whole entry Y247W) above, with W247Y, Y315F counted along it
Experiment [9] relates to T4, Neuromedin-K receptor (Homo sapiens), P29371 [Y315F].
T4 sequence (whole entry): T1 sequence (whole entry) with Y315F, W316H
The experiment in a line: Noncompetitive inhibition at human NK3 Y315F6.51 mutant expressed in HEK293 cells assessed as decrease in [MePhe7]NKB-induced [3H]IP accumulation after 20 mins. It is filed as cell-based. In a few lines: as §1

The test system of experiment [10] is Gerbillinae. Nature of the experiment: Inhibition of foot tapping response in po dosed gerbil. It is filed as functional.
Experiment [11] relates to HEK293. Nature of the experiment: Selectivity ratio of Ki for human NK3 H316F mutant expressed in HEK293 cells to Ki for wild type human NK3 receptor expressed in HEK293 cells. It is filed as cell-based.

Numbering of substitutions follows the chain as printed. Activity calls are given as the source filed them. The calls are words filed in the database; no cut-off is given here.

Consider `Cc1cc(F)ccc1-c1cc(N2CC[C@H](O)[C@H]2CO)ncc1N(C)C(=O)C(C)(C)c1cc(C(F)(F)F)cc(C(F)(F)F)c1`, for which, in experiment [1], the result was inactive. In addition, the inhibition result in experiment [2], in experiment [4] and in [9] was “Active” in each case. Further, the Ki in experiment [3] came out at 3.4 nM; in experiment [5], 2010 nM; in experiment [7] it was 0.7 nM; in [8], 0.7 nM. Besides, the results for the Ratio Ki in experiment [6] and in experiment [11] were 4.1 and 4.3, respectively. In addition, the 50% effect level in experiment [10] (ED50) was put at a dose of 0.4 mg/kg.

For orientation: Ki means a dissociation constant, usually derived from enzyme kinetics or from competition with a known ligand. Low values mean tighter binding, high ones weaker binding. One may read the ED50 as the midpoint of the dose-response relation. The low end stands for an effect at a small dose, the high end for a need for a large dose.

For the origin of these results see ChEMBL document CHEMBL2203099, “Identification of a crucial amino acid in the helix position 6.51 of human tachykinin neurokinin 1 and 3 receptors contributing to the insurmountable mode of antagonism by dual NK₁/NK₃ antagonists” (J Med Chem, 2012).
